# Laboratory results published in the RNAGym collection of RNA variant scans (doi:10.1126/science.aae0568).
# Variants at the floor of the assay were thinned out.
# B1: tRNA (parent)
# chain: GUUCCGUUGGCGUAAUGGUAACGCGUCUCCCUCCUAAGGAGAAGACUGCGGGUUCGAGUCCCGUACGGAACG
# Variants of: B1
# Test: yeast fitness relative to wild type (ratio to wild type); higher = fitter; tRNA-Arg(CCU), competitive growth, 37 C, YPD
# How it was run: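 Variants of the tRNA-Arg(CCU) gene, chemically synthesised with a 3% per-site mutation rate at 69 sites, were placed at the native genomic locus in Saccharomyces cerevisiae. The pooled strains were competed in YPD at 37°C for 24 hours in six parallel replicates. Gene amplicons from the start population and from each end population were read by 100-nucleotide paired-end sequencing. Darwinian fitness relative to wild type came from changes in genotype frequencies; genotypes needed ≥ 100 starting reads, and estimates < 0.5 were set to 0.5.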
row,Variant,yeast fitness
1,GUUCCGUUGGCGUAAUGGUAACGCGUCUGCCUCCUAGGGAGAAGUCUGCGGGUUCGAGUCCCGUACGCAACG [C29G A37G A45U G68C],≤ 0.5
2,GUUCCGUUGGCGUAAUGGUAACGCGUCUGCCUCCUAGGGAGAAGACUGCGGGUUCGAGUUCCGUACGGCACG [C29G A37G C60U A69C],≤ 0.5
3,GUUCCGUUGGCGUAAUGGUAACGCGUCUGCCUCCUAGGGAGAAGACUGCGGGUUCGAGUCCCGUACCGAACG [C29G A37G G67C],0.672
4,GUUCCGUUGGCGUAAUGGUAACGCGUCUGCCUCCUAUGGAGAAGACUGCGGAUUCGAGUCCCGUACGGAACG [C29G A37U G52A],0.546
5,GUUCCGUUGGCGUAAUGGUAACGCGUCUGCCUCCUAAGGCGAAGACUGCGGGUUCGAGUCCCGUACGGAACG [C29G A40C],0.685
6,GUUCCGUUGGCGUAAUGGUAACGCGUCUGCCUCCUAAGGCGCAGACUGCGGGUUCGAAUCCCGUACGGAACG [C29G A40C A42C G58A],≤ 0.5
7,GUUCCGUUGGCGUAAUGGUAACGCGUCUGCCUCCUAAGGGGAAGACUGCGGGUUCGAGUCCCAUACGGAACG [C29G A40G G63A],≤ 0.5
8,GUUCCGUUGGCGUAAUGGUAACGCGUCUGCCUCCUAAGGUGAAGACUGCGGGUUCGAGUCCCGUACGGAACG [C29G A40U],0.555
9,GUUCCGUUGGCGUAAUGGUAACGCGUCUGCCUCCUAAGGUGAGGAGUGCGGGUUCGAGUCCCGAACGGAACG [C29G A40U A43G C46G U64A],≤ 0.5
10,GUUCCGUUGGCGUAAUGGUAACGCGUCUGCCUCCUAAGGUGAAGACUGCGGGUUCGAGUCCCGUUCGGAACG [C29G A40U A65U],≤ 0.5
11,GUUCCGUUGGCGUAAUGGUAACGCGUCUGCCUCCUAAGGUGAAGACUGCGGGUUAGAGUCCCGUACCGAACG [C29G A40U C55A G67C],≤ 0.5
12,GUUCCGUUGGCGUAAUGGUAACGCGUCUGCCUCCUAAGGUGAAGACUGCGGGUUCGAGUCUCGUAUGGAACG [C29G A40U C61U C66U],≤ 0.5
13,GUUCCGUUGGCGUAAUGGUAACGCGUCUGCCUCCUAAGGAGCAGACUGCGGGUUCGAGUCCCGUACGGAACG [C29G A42C],0.685
14,GUUCCGUUGGCGUAAUGGUAACGCGUCUGCCUCCUAAGGAGCAGACUGCGGCUUCGAGACCCGUACGGAACG [C29G A42C G52C U59A],≤ 0.5
15,GUUCCGUUGGCGUAAUGGUAACGCGUCUGCCUCCUAAGGAGCAGACUGCGGGUUCAAGUCCCGUACGGAACG [C29G A42C G56A],0.601
16,GUUCCGUUGGCGUAAUGGUAACGCGUCUGCCUCCUAAGGAGGAGACUGCGGGUUCGAGUCCCGUACGGAACG [C29G A42G],0.694
17,GUUCCGUUGGCGUAAUGGUAACGCGUCUGCCUCCUAAGGAGGAGAAUGCGGGUUCGCGUCCCGUACGGAACG [C29G A42G C46A A57C],≤ 0.5
18,GUUCCGUUGGCGUAAUGGUAACGCGUCUGCCUCCUAAGGAGGAGACUGCGGCUUCGAGUCCCGUACGGAACG [C29G A42G G52C],0.702
19,GUUCCGUUGGCGUAAUGGUAACGCGUCUGCCUCCUAAGGAGGAGACUGCGGGUUCGAGUCCCGGACGGAACG [C29G A42G U64G],≤ 0.5

row,Variant,yeast fitness
1,GUUCCGUUGGCGUAAUGGUAACGCGUCUGCCUCCUAAGGAGUAGACUGCGGGUUCGAGUCCCGUACGGAACG [C29G A42U],0.712
2,GUUCCGUUGGCGUAAUGGUAACGCGUCUGCCUCCUAAGGAGUAGACGGCGGGUUCGCGUCACGUACGGAACG [C29G A42U U47G A57C C61A],≤ 0.5
3,GUUCCGUUGGCGUAAUGGUAACGCGUCUGCCUCCUAAGGAGACGACUGCGGGUUCGAGUCCCGUACGGAACG [C29G A43C],0.661
4,GUUCCGUUGGCGUAAUGGUAACGCGUCUGCCUCCUAAGGAGACGACUGCGCGUUCGCGUCCCGUACGGAACG [C29G A43C G51C A57C],≤ 0.5
5,GUUCCGUUGGCGUAAUGGUAACGCGUCUGCCUCCUAAGGAGACGACUGCGGGUUCGAGUCCCGUACCGAACG [C29G A43C G67C],0.654
6,GUUCCGUUGGCGUAAUGGUAACGCGUCUGCCUCCUAAGGAGAGGACUGCGGGUUCGAGUCCCGUACGGAACG [C29G A43G],0.785
7,GUUCCGUUGGCGUAAUGGUAACGCGUCUGCCUCCUAAGGAGAGGACUGGGGGUUCGAGUCCCGUACGGAACG [C29G A43G C49G],0.532
8,GUUCCGUUGGCGUAAUGGUAACGCGUCUGCCUCCUAAGGAGAGGACAGCGGGUUCGAGUCCCGUACGGAACG [C29G A43G U47A],≤ 0.5
9,GUUCCGUUGGCGUAAUGGUAACGCGUCUGCCUCCUAAGGAGAUGACUGCGGGUUCGAGUCCCGUACGGAUCG [C29G A43U A70U],0.563
10,GUUCCGUUGGCGUAAUGGUAACGCGUCUGCCUCCUAAGGAGAUGAGUGCGGGUUCGAGUCCAGUACGGAACG [C29G A43U C46G C62A],≤ 0.5
11,GUUCCGUUGGCGUAAUGGUAACGCGUCUGCCUCCUAAGGAGAUGAUUGCGGGUUCGAGUCCCGUACGGAACG [C29G A43U C46U],≤ 0.5
12,GUUCCGUUGGCGUAAUGGUAACGCGUCUGCCUCCUAAGGAGAUGACUGCGGGUUCGAGUCCCGUAUGGAACG [C29G A43U C66U],≤ 0.5
13,GUUCCGUUGGCGUAAUGGUAACGCGUCUGCCUCCUAAGGAGAAGCCUGCGGGUUCGAGUCCCGUACGGAACG [C29G A45C],0.614
14,GUUCCGUUGGCGUAAUGGUAACGCGUCUGCCUCCUAAGGAGAAGCCUGCGGGUUCGAGUCCCGUACGGAGCG [C29G A45C A70G],0.573
15,GUUCCGUUGGCGUAAUGGUAACGCGUCUGCCUCCUAAGGAGAAGCCUGCGGAUUCGAGUCCCGUACGGAACG [C29G A45C G52A],≤ 0.5
16,GUUCCGUUGGCGUAAUGGUAACGCGUCUGCCUCCUAAGGAGAAGGCUGCGGGUUCGAGUCCCGUACGGCCCG [C29G A45G A69C A70C],≤ 0.5
17,GUUCCGUUGGCGUAAUGGUAACGCGUCUGCCUCCUAAGGAGAAGACUGCGGGUUCGCGGCCCGUACGGAACG [C29G A57C U59G],≤ 0.5
18,GUUCCGUUGGCGUAAUGGUAACGCGUCUGCCUCCUAAGGAGAAGACUGCGGGUUCGUGUCCCGUACGGAACG [C29G A57U],0.72
